E-sel inducer: induces E-selectin expression in human endothelial cells; 260,000 tested, 0.37% active; activation, % at 7.58 µM; P16581; HUVEC E-selectin immunofluorescence imaging; normalized: neutral wells 0, TNF-alpha wells 100;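 active means mean E-selectin-positive cell signal at least 10% of the positive control, reached in at least 60% of replicates, without over 20% cell loss; inconclusive means no rule given, readout overlaps actives, possibly toxicity-flagged; inactive means the rest, including those meeting only one limit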
Target sequence (P16581 whole entry, looked up): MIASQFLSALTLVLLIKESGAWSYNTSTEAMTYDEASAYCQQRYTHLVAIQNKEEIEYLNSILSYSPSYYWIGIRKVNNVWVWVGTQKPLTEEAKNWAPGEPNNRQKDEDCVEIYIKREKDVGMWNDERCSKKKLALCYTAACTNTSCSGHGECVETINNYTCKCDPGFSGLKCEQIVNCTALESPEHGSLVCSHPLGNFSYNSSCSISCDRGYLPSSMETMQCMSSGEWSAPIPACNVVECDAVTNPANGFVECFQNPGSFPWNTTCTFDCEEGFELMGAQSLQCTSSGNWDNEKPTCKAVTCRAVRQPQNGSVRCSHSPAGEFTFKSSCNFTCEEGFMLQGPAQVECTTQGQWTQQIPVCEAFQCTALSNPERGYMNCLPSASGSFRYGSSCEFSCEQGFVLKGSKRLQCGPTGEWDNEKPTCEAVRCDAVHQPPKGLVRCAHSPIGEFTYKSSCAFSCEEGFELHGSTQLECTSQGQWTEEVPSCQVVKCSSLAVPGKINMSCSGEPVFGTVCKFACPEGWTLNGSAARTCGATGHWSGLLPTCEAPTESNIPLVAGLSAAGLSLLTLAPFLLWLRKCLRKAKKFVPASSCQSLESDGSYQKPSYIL
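Read-out basis: % PE-positive cells; Test system: HUVEC primary endothelial cells; Technique: immunofluorescence imaging; Dosing: single-point compound dose.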
ERAP1 inh: blocks human ERAP1 aminopeptidase activity | inhibition, % at 10.7 µM | 340,000 tested, 0.15% active | AID 652197 | recombinant ERAP1, Leu-AMC fluorescence, 60 min;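 active means mean replicate inhibition of at least 30%, or all replicates individually reaching that 30% level; inactive means mean below 30% and not every replicate reaching it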;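 further: 0% = neutral control wells and 100% = L-leucinethiol positive control wells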
F508del corr: CFTR F508del correction in bronchial cells; CFBE cells, YFP halide quenching; stimulated with forskolin plus potentiator P3; % fluorescence drop versus neutral controls; activity (quench increase), % at 7.58 µM; 350,000 tested, 0.36% active;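 active means mean added fluorescence quench of at least 8% versus neutral control, with both replicates also reaching 8%; inconclusive means only one of the mean or replicate conditions met; inactive means mean below 8% and not both replicates reaching 8%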;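 further: cells transiently co-express mutant CFTR-F508del with the halide-sensitive YFP; corrector assay measuring rescue of mutant channel to the surface after 24 h compound exposure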
DENV2 CPE rescue: inhibitors of DENV2 cytopathic effect; CPE inhibition, % at 9.99 µM; 350,000 tested, 1.7% active; DENV2-infected cells, cytopathic effect rescue, plate reader; in the data active means CPE inhibition above about 20%, passing the limit was not always enough; inconclusive means no clear call, values can overlap the other calls; tested in BHK-21 cells;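 further: 0% = median of neutral control wells and 100% = median of positive control wells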
FGF22 binding: shifts melting point of recombinant human FGF22 | AID 651658 | Q9HCT0 | 340,000 tested, 1.5% active | activity (Tm shift, normalised), % at 9.99 µM | recombinant FGF22 thermal shift, SYPRO orange fluorescence; percent of sucrose octasulfate shift, DMSO zero;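 active means mean Tm shift, scaled 0 neutral to 100 positive control, at about 1.3% or above, every replicate too, limit read from the data; inconclusive means no clear call, values can overlap the other calls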
Starred values were filed as active, the others as inactive. Most compounds without a hit are left out; they make up all but 3.7% or so of the library.

Results for NC(=S)Nc1ncc(C(F)(F)F)cc1Cl ?
ERAP1 inh: 3.9; F508del corr: 1.4; DENV2 CPE rescue: -2.8; FGF22 binding: 43.4*

Results for O=C(C1CCOCC1)N1C[C@H]2[C@@H](c3ccccc31)[C@@H](CO)N2Cc1ccc(Cl)cc1 ?
E-sel inducer: 3.3; ERAP1 inh: -0.6; F508del corr: 0.0; DENV2 CPE rescue: 2.8; FGF22 binding: 0.1

Results for O=C(Nc1cccc2ccccc12)OCc1ccccc1 ?
E-sel inducer: -0.1; ERAP1 inh: -6.4; F508del corr: 0.8; DENV2 CPE rescue: inconclusive; FGF22 binding: 43.8*

What do the screens show for `COc1ccc(CN(C)CC(=O)Nc2c(C)cccc2C)c(OC)c1`?
ERAP1 inh: 5.4; F508del corr: 1.5; DENV2 CPE rescue: -2.2; FGF22 binding: 43.2*

What do the screens show for `CC(=O)c1ccc(NC(=O)c2cc(C)nc3ccccc23)cc1`?
E-sel inducer: 0.0; ERAP1 inh: -2.1; F508del corr: -1.4; DENV2 CPE rescue: 1.0; FGF22 binding: 0.0

What do the screens show for `C[C@@H]1CCCCO[C@@H](CN(C)S(=O)(=O)c2cccs2)[C@H](C)CN([C@@H](C)CO)C(=O)c2cc(NC(=O)CCCN(C)C)ccc2O1`?
E-sel inducer: -0.2; ERAP1 inh: 1.2; F508del corr: -0.5; DENV2 CPE rescue: -4.2; FGF22 binding: -0.1

Results for O=C(c1ccccc1F)N1CC[C@@H]2[C@H](CO)Nc3ccc(C#Cc4ccc(F)cc4)cc3[C@@H]21 ?
E-sel inducer: 0.0; F508del corr: -0.8; DENV2 CPE rescue: 25.9*; FGF22 binding: 0.1

What do the screens show for `COc1ccccc1NC(=O)C(=O)NCC(c1ccco1)N1CCc2ccccc21` (configuration not stated)?
E-sel inducer: 5.5; ERAP1 inh: -1.1; F508del corr: 9.8*; DENV2 CPE rescue: 13.1; FGF22 binding: -0.5

Results for O=C1c2ccccc2C(=O)N1CCCN1C(=O)c2ccccc2C1=O ?
E-sel inducer: -0.7; ERAP1 inh: -0.4; F508del corr: 2.4; DENV2 CPE rescue: 7.4; FGF22 binding: -0.1

How did CC(=O)OCC(O)C1(O)CCC2C3CCC4=CC(=O)CCC4(C)C3C(O)CC21C (configuration not stated) do in these assays?
ERAP1 inh: -0.8; F508del corr: 2.4; DENV2 CPE rescue: 22.4*; FGF22 binding: -0.1

Results for Cn1c2ccccc2c(=O)c2cc(NCCCN3CCOCC3)ccc21 ?
E-sel inducer: 0.0; ERAP1 inh: 51.6*; F508del corr: 2.9; DENV2 CPE rescue: -5.8; FGF22 binding: -0.1

Results for COc1cccc(NC(=O)C[C@H]2CC[C@@H]3[C@@H](COc4ccc(NC(=O)C5CCCCC5)cc4C(=O)N3C)O2)c1 ?
E-sel inducer: -0.1; ERAP1 inh: 0.0; F508del corr: 3.1; DENV2 CPE rescue: 32.9*; FGF22 binding: -0.2

How did O=C(c1ccccn1)N1CC2(C1)[C@H](c1ccccc1)[C@@H](CO)N2Cc1cccnc1 do in these assays?
E-sel inducer: 0.2; ERAP1 inh: -1.0; F508del corr: -1.9; DENV2 CPE rescue: -2.9; FGF22 binding: 0.1

What do the screens show for `CC(=O)N[C@H]1C[C@@H]2O[C@@H](CO)CC[C@@H]2O[C@@H]1CCc1ccc(C#CC2(O)CCCC2)cc1`?
ERAP1 inh: -2.8; F508del corr: 2.8; DENV2 CPE rescue: 17.4

What do the screens show for `COc1cc(C(=O)NC(C)c2ccccc2)ccc1OCC(=O)N1CCOCC1` (configuration not stated)?
E-sel inducer: -0.2; ERAP1 inh: 1.5; F508del corr: 7.1; DENV2 CPE rescue: 9.4; FGF22 binding: 0.1

How did O=C(CN1CCN(S(=O)(=O)c2ccccc2)CC1)Nc1ccccc1Cl do in these assays?
ERAP1 inh: 1.6; F508del corr: 8.5*; DENV2 CPE rescue: -4.0; FGF22 binding: 0.2

How did C[C@@H]1CN([C@@H](C)CO)C(=O)c2cc(NC(=O)CCC(F)(F)F)ccc2O[C@@H](C)CCCCO[C@H]1CN(C)C(=O)Nc1cccc2ccccc12 do in these assays?
E-sel inducer: 0.3; F508del corr: 2.5; DENV2 CPE rescue: 25.8*; FGF22 binding: -0.2

Results for C[C@@H]1CN([C@@H](C)CO)C(=O)c2cc(C#Cc3cccc(F)c3)cnc2O[C@@H]1CN(C)C(=O)C1CCCCC1 ?
E-sel inducer: 0.1; ERAP1 inh: -4.4; F508del corr: 2.6; DENV2 CPE rescue: 9.7; FGF22 binding: 0.6

What do the screens show for `COc1ccc2c3c([nH]c2c1)[C@@H](CO)N(C(=O)c1cccnc1)CC31CN(C(=O)c2cccnc2)C1`?
E-sel inducer: -0.3; ERAP1 inh: 0.8; F508del corr: -0.1; DENV2 CPE rescue: -0.1; FGF22 binding: -0.3

Results for CNC[C@H]1Oc2ncc(C#Cc3ccccc3F)cc2C(=O)N([C@@H](C)CO)C[C@H]1C ?
E-sel inducer: 0.2; ERAP1 inh: 0.1; F508del corr: 1.9; DENV2 CPE rescue: 70.9*; FGF22 binding: -0.1

What do the screens show for `C[C@H](CO)N1C[C@H](C)[C@H](CN(C)Cc2ccc(C(=O)Nc3ccccc3N)cc2)Oc2ccc(NC(=O)Cc3ccccc3)cc2CC1=O`?
E-sel inducer: 10.2; ERAP1 inh: -1.3; F508del corr: 2.1; DENV2 CPE rescue: 32.1*; FGF22 binding: 0.1

How did CC(C)NC(=O)Nc1cccc2c1O[C@H](CN(C)C(=O)Nc1cccc3ccccc13)[C@@H](C)CN([C@@H](C)CO)C2=O do in these assays?
E-sel inducer: 0.7; ERAP1 inh: -0.2; F508del corr: -0.6; DENV2 CPE rescue: 3.7; FGF22 binding: -0.3

What do the screens show for `NS(=O)(=O)c1ccc(NNC(=O)c2ccc(Br)o2)c([N+](=O)[O-])c1`?
E-sel inducer: -0.1; ERAP1 inh: 2.9; F508del corr: 8.0*; DENV2 CPE rescue: 9.8; FGF22 binding: 0.0

How did C[C@@H]1CN([C@H](C)CO)C(=O)c2cc(NS(=O)(=O)c3ccccc3)ccc2O[C@@H](C)CCCCO[C@@H]1CN(C)S(=O)(=O)c1cccs1 do in these assays?
ERAP1 inh: -5.3; F508del corr: -2.4; DENV2 CPE rescue: inconclusive

Results for COc1ccc2c3c(n(C)c2c1)[C@H](CO)N(CC1CC1)CC31CCN(Cc2ccc(F)cc2)CC1 ?
E-sel inducer: -0.5; ERAP1 inh: 0.8; F508del corr: 0.8; DENV2 CPE rescue: 0.9; FGF22 binding: -0.1

What do the screens show for `CN1C(=O)c2cc(NC(=O)c3cccs3)ccc2OC[C@H]2O[C@H](CC(=O)N3CCCCC3)CC[C@H]21`?
E-sel inducer: 0.0; ERAP1 inh: -0.7; F508del corr: -2.5; DENV2 CPE rescue: 2.1; FGF22 binding: 0.0

Results for COCC#Cc1ccc([C@@H]2[C@@H](CO)N3CCCCN(C(=O)COC)C[C@H]23)cc1 ?
E-sel inducer: 0.1; ERAP1 inh: -5.0; F508del corr: 1.4; DENV2 CPE rescue: 33.9*; FGF22 binding: 0.1

Results for C[C@H](CO)N1C[C@H](C)[C@H](CN(C)Cc2cccnc2)Oc2ncc(/C=C/c3ccccc3)cc2C1=O ?
E-sel inducer: 0.3; ERAP1 inh: -0.7; F508del corr: 2.9; DENV2 CPE rescue: 3.5; FGF22 binding: -0.2

Compound activity (PubChem)
